The record followed here is ChEMBL document CHEMBL3085679, “Combining in silico and biophysical methods for the development of Pseudomonas aeruginosa quorum sensing inhibitors: an alternative approach for structure-based drug design” (J Med Chem, 2013).

A short description of assay [1]: Inhibition of Pseudomonas aeruginosa recombinant His6-tagged PqsD expressed in Escherichia coli BL21(lambda DE3) assessed as anthraniloyl-CoA and beta-ketodecanoic acid conversion to heptyl-4-hydroxyquinoline preincubated for 10 mins prior to substrate addition by LC-MS/MS analysis. In outline: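 HHQ formation from anthraniloyl-CoA and β-ketodecanoic acid by purified PqsD (0.1 µM) in 0.05 M MOPS pH 7.0, 0.005% Triton X-100, 0.5% final DMSO; 10 min preincubation with inhibitor at 37 °C, started with anthraniloyl-CoA (5 µM final) and β-ketodecanoic acid (70 µM final); HHQ quantified by LC-MS, DMSO control set to 100%; triplicates.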

The test system of assay [2] is Pseudomonas aeruginosa. Put plainly: Competitive binding affinity to Pseudomonas aeruginosa recombinant His6-tagged PqsD ACoA-channel expressed in Escherichia coli BL21(lambda DE3) at 100 uM by SPR analysis in presence of (2-nitrophenyl)(phenyl)methanol. A digest of the protocol: (§1)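 SPR competition: amine-coupled PqsD on CMD500M chip preincubated by adding competitor (100 µM) to running buffer (50 mM MOPS pH 8.0, 150 mM NaCl, 5% DMSO, 0.1% Triton X-100), flushed at 50 µL/min until stable; test compounds (100 µM) then injected twice at 10 µL/min, 120 s association, 300 s dissociation.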
For orientation: In SPR one partner is held on a chip, and binding of the other changes the refractive index at the surface.

Assay [3] relates to Pseudomonas aeruginosa. Put plainly: Competitive binding affinity to Pseudomonas aeruginosa recombinant His6-tagged PqsD ACoA-channel expressed in Escherichia coli BL21(lambda DE3) at 100 uM by SPR analysis in presence of (2-nitrophenyl)methanol. In outline:
as §1

Assay [4] concerns Pseudomonas aeruginosa. Put plainly: Binding affinity to Pseudomonas aeruginosa recombinant His6-tagged PqsD expressed in Escherichia coli BL21(lambda DE3) at 100 uM by SPR analysis. A digest of the protocol:
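SPR: wild-type or R223A mutant PqsD amine-coupled to CMD500M chip (5000-6000 RU) at 12 °C; running buffer 50 mM MOPS pH 8.0, 150 mM NaCl, 5% DMSO, 0.1% Triton X-100; compounds at 100 µM final injected twice, 120 s association, 300 s dissociation, 50 µL/min; double referencing with blanks and DMSO calibration.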

Assay [5] concerns Pseudomonas aeruginosa. Put plainly: Inhibition of anthraniloyl coenzyme A binding to Pseudomonas aeruginosa recombinant His6-tagged PqsD ACoA-channel expressed in Escherichia coli BL21(lambda DE3) by SPR analysis.
A short description of assay [6]: Binding affinity to Pseudomonas aeruginosa recombinant His6-tagged PqsD expressed in Escherichia coli BL21(lambda DE3) measured every 180 seconds by isothermal titration calorimetric analysis. In outline:
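ITC at 25 °C in PBS pH 7.4, 10% glycerol, 5% DMSO; 100 µM His6-PqsD in cell titrated with 2 µL injections of 1.0 mM ligand every 180 s; ligand diluted 1:20 from 20 mM DMSO stock; protein quantified by A280 (ε 17,780 M−1 cm−1); stoichiometry and KD fitted.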

In assay [7] the test system is Pseudomonas aeruginosa. Put plainly: Binding affinity to Pseudomonas aeruginosa recombinant His6-tagged PqsD ACoA-channel expressed in Escherichia coli BL21(lambda DE3) at 25 uM after 30 mins by LC-ESI-MS analysis. In outline:
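PqsD (25 µM) preincubated 30 min at 37 °C with compound (25 µM) in 0.05 M Tris-HCl pH 8.0, 0.5% DMSO; DTT added, then reversed-phase HPLC (C8, water/acetonitrile with 0.05% TFA gradient, 45 °C) coupled to ESI high-resolution TOF MS to detect intact protein–inhibitor adduct mass.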

Assay [8] concerns Pseudomonas aeruginosa. Put plainly: Binding affinity to tryptically digested Pseudomonas aeruginosa recombinant His6-tagged PqsD ACoA-channel expressed in Escherichia coli BL21(lambda DE3) at 10 uM after 60 mins by MALDI-TOF-MS analysis. A digest of the protocol: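 PqsD (10 µM) and compound (10 µM) preincubated 60 min at 37 °C in 0.05 M MOPS pH 7.0, 0.005% Triton X-100, 0.5% DMSO; buffer exchanged to 0.05 M NH4HCO3 pH 8.1 by diafiltration, trypsin digestion overnight, DTT added; peptides analysed by MALDI-TOF in positive reflector mode, tracking the Cys112-containing fragment.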

In another assay the test system is Escherichia coli. Put plainly: Inhibition of Escherichia coli RNA polymerase at 200 uM preincubated for 10 mins prior to DNA template and NTPs addition measured after 10 mins by [5,6-3H]-UTP incorporation assay relative to control. In outline: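 E. coli RNA polymerase holoenzyme (1 unit) in 40 mM Tris-HCl pH 7.5, 150 mM KCl, 10 mM MgCl2, 10 mM DTT, 0.1% CHAPS, RNase inhibitor, 2% final DMSO; preincubated with compound 10 min at 25 °C; started with plasmid DNA template plus 400 µM ATP/CTP/GTP, 100 µM UTP and [5,6-3H]-UTP, 10 min at 37 °C; TCA-precipitated RNA counted by scintillation.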

Assay [9] deals with Pseudomonas aeruginosa. Put plainly: Binding affinity to Pseudomonas aeruginosa recombinant His6-tagged PqsD R223A mutant expressed in Escherichia coli BL21(lambda DE3) at 100 uM by SPR analysis. A digest of the protocol: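 Recombinant His6-PqsD R223A (E. coli BL21(λDE3), Ni-NTA purified) amine-coupled to CMD500M chip at 5000-6000 RU. Compounds diluted from 10 mM DMSO stock to 100 µM final in running buffer (50 mM MOPS pH 8.0, 150 mM NaCl, 5% DMSO, 0.1% Triton X-100). Run at 12 °C, 50 µL/min. Each compound injected twice, 120 s association, 300 s dissociation. Data double-referenced against blanks and DMSO calibration.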

Assay [10] deals with Pseudomonas aeruginosa. Put plainly: Competitive binding affinity to Pseudomonas aeruginosa recombinant His6-tagged PqsD ACoA-channel expressed in Escherichia coli BL21(lambda DE3) at 1 mM by saturation transfer difference NMR analysis in presence of (2-nitrophenyl)(phenyl)methanol.

pIC50, pKd: −log10 of the molar value. The source made the active and inactive calls. No cut-off for these calls is given here.

For `COc1ccc(-c2cc(NC(=O)NCC(=O)O)c(C(=O)O)s2)cc1`, the pIC50 (usually −log10 of the IC50, conventionally taken in molar units) in assay [1] is 5.15.
As for `CCN(Cc1ccccc1)C(=O)Nc1cc(-c2ccc(OC)cc2)sc1C(=O)O`, the result with Pseudomonas aeruginosa [2] and in the assay with Pseudomonas aeruginosa [4] was Active. The outcome in the assay on Pseudomonas aeruginosa [3] was inactive. Further, the inhibition (as a rule, the drop in the measured response relative to a control, in per cent) with Pseudomonas aeruginosa [5] is “Active”. For the same compound, the pKd (commonly the negative decadic logarithm of the Kd, by convention in mol/L) in [6] is 5.20. Moreover, the pIC50 in assay [1] was 5.22.
With `O=C(CCl)Nc1ccc(-c2cc(NC(=O)N[C@@H](Cc3ccccc3)C(=O)O)c(C(=O)O)s2)cc1`, the result in the assay with Pseudomonas aeruginosa [7] and in the assay with Pseudomonas aeruginosa [8] was Active. In assay [1], the pIC50 was 5.70.
On to `COc1ccc(-c2cc(NC(=O)NC(C)(C)C(=O)O)c(C(=O)O)s2)cc1`, for which the negative-log IC50 (pIC50) in assay [1] is 4.25.
Still for that read-out and setting: for `COc1ccc(-c2cc(NC(=O)NCCc3ccccc3)c(C(=O)O)s2)cc1` the value was 4.24; for `COc1ccc(-c2cc(NC(=O)NCCC(=O)O)c(C(=O)O)s2)cc1`, 4.43.
For the compound `NC(=O)Nc1cc(-c2ccc(Oc3ccccc3)cc2)sc1C(=O)O`, the outcome with Pseudomonas aeruginosa [2], in the assay on Pseudomonas aeruginosa [3] and in the assay with Pseudomonas aeruginosa [4] was Active. For the same compound, in assay [1], the pIC50 is 4.70.
On to `COc1ccc(-c2cc(NC(=O)N[C@@H](C)C(=O)O)c(C(=O)O)s2)cc1`, for which the inhibition in the assay with Escherichia coli amounted to 10%. In addition, the pIC50 in assay [1] was 5.70.
As for `COc1ccc(-c2cc(NC(N)=O)c(C(=O)O)s2)cc1`, the RU with Pseudomonas aeruginosa [9] turned out to be 6; in the assay on Pseudomonas aeruginosa [4], 25. Moreover, in the assay with Pseudomonas aeruginosa [2], the outcome was Active. The pIC50 in [1] is 3.77.
Consider `COc1ccc(-c2cc(NC(=O)N[C@H](Cc3ccccc3)C(=O)O)c(C(=O)O)s2)cc1`, for which the pIC50 in assay [1] was 4.59.
Turning to `COc1ccc(-c2cc(NC(=O)N[C@H](C)C(=O)O)c(C(=O)O)s2)cc1`, the pIC50 in [1] is 4.27.
Turning to `COc1ccc(-c2cc(NC(=O)N[C@@H](Cc3ccccc3)C(=O)O)c(C(=O)O)s2)cc1`, the result in the assay on Pseudomonas aeruginosa [10] and in the assay with Pseudomonas aeruginosa [2] was Active. The compound further returned an inhibition in the assay on Escherichia coli of 10%. The pIC50 in assay [1] is 6.30.
